Published values from different studies.
Target: 5'-AMP-activated protein kinase catalytic subunit alpha-1 (PRKAA1, Homo sapiens, UniProt Q13131)
Method: competition with immobilised ligand

SMILES	effect on	concentration	remaining binding [%]
COc1ccnn2ncc(-c3ccnc(N(C)C)n3)c12	binding	1 µM	97
CS(=O)(=O)c1cc(C2(NC(=O)c3cncc4c3cnn4-c3ccc(F)cc3)CC2)ccn1	cell-free assay	1 µM	99
O=C(c1ccc(Nc2nccc(-c3cc4ccccc4s3)n2)cc1)N1CCC(N2CCCC2)CC1	binding	1 µM	36
C=CC(=O)N1CCC(C(=O)NCC(=O)N2CCN(c3nc(-c4cnc(N)nc4C(F)F)nc(N4CCOCC4)n3)CC2)CC1	binding	1 µM	97
C[C@H]1CCN(c2nccc(-c3cnn4ncccc34)n2)C1	binding	1 µM	93
O=C(NCC1CCOCC1)c1n[nH]cc1NC(=O)c1c(F)cccc1F	binding	1 µM	93
c1cnn2ncc(-c3ccnc(N4CCC45COC5)n3)c2c1	binding	1 µM	92
CCN1CCN(Cc2ccc(C(=O)Nc3ccc(C)c(Oc4ccc5c(c4)CC(=O)N5)c3)cc2C(F)(F)F)CC1	binding	1 µM	100
COc1ncc2cc3ccccc3nc2c1C#N	cell-free assay	5 µM	100
O=C(Nc1cnc(Oc2ccc(F)cc2)nc1)N1CCc2ncccc2[C@@H]1c1ccc(F)cc1	cell-free assay	1 µM	88
COc1cnc(Nc2cccc(S(N)(=O)=O)c2)nc1N1CCN(c2ccccc2)C(=O)C1	binding	1 µM	100
CC(C)CC(=O)N1CCc2nc(-c3ccc(Br)cc3)nc(N(C)Cc3ccccc3)c2C1	cell-free assay	0.1 µM	100
Cc1cnn2ncc(-c3ccnc(N(C)C)n3)c2c1	binding	1 µM	93
O=C(c1ccc(Nc2ncc(Cl)c(-c3cc4ccccc4s3)n2)cc1)N1CCC(N2CCCC2)CC1	binding	1 µM	5.7
CN(C)C(=O)Cn1cc(-c2nc(C3(c4ccc(-c5cnc(N)nc5)cc4)CC3)no2)cn1	cell-free assay	1 µM	98
Nc1ncc2c(n1)-c1c([nH]c3ccc(C#CC4CC4)cc13)CCCC2	binding	1 µM	97
CS(=O)(=O)NCC[C@H](NC(=O)c1cncc2c1cnn2-c1ccc(F)cc1)c1ccnc(S(C)(=O)=O)c1	cell-free assay	1 µM	100
N[C@H]1CCN(c2nccc(-c3cnn4ncccc34)n2)C1	binding	1 µM	100
O=C(NCCCN1CCOCC1)c1ccc(Nc2nccc(-c3cc4ccccc4s3)n2)cc1	binding	1 µM	42
CN(C)c1ncc(F)c(-c2cnn3ncccc23)n1	binding	1 µM	48
CNCc1ccccc1-c1csc([C@@H](C)Nc2nc(C)nc3cc(OC)c(OC)cc23)c1	cell-free assay	1 µM	100
